One molecule from ChEMBL document CHEMBL5230149, “Discovery of novel ketoxime ether derivatives with potent FXR agonistic activity, oral effectiveness and high liver/blood ratio” (Bioorg Med Chem, 2021) can be followed below.

A word on the EC50: it is the concentration that produces a half-maximal response. Broadly, the Kp is tissue or fluid exposure divided by exposure in the circulation.

In one data set the target is T1, Bile acid receptor (Homo sapiens, UniProt Q96RI1).
T1 sequence (Q96RI1 whole entry): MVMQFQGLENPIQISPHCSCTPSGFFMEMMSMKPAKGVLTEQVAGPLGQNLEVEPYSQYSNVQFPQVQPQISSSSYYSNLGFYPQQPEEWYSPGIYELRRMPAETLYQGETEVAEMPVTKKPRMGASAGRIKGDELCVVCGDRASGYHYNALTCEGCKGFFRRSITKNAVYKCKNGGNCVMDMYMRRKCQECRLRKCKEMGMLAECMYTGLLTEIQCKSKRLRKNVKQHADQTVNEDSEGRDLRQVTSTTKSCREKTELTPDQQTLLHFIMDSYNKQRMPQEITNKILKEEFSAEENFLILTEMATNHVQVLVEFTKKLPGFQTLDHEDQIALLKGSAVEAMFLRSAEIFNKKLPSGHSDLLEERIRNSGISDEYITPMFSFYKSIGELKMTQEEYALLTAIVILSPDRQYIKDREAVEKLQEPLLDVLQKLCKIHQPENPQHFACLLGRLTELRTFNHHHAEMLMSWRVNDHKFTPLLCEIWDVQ
As to the kind of experiment: Agonist activity at human FXR expressed in human Huh-7 cells co-transfected with FXRE-Luc reporter plasmid assessed as receptor transactivation incubated for 16 hrs by luciferase reporter gene assay. Type of data set: cell-based. For orientation: Reporter assays use an easily measured gene product as a stand-in for the process of interest.

Data set [1] addresses T2, G-protein coupled bile acid receptor 1 (Homo sapiens, UniProt Q8TDU6).
T2 sequence (Q8TDU6 whole entry): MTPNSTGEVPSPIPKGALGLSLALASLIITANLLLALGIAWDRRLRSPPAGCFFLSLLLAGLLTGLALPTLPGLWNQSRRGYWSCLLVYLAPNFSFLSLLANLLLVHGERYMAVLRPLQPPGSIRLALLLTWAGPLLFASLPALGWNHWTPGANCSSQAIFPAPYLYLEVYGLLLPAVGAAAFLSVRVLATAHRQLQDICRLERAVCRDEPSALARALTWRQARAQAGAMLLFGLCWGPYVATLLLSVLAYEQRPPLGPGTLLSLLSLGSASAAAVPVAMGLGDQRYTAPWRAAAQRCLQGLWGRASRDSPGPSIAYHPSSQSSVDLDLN
As to the kind of experiment: Agonist activity at human TGR5 expressed in HEK293 cells co-transfected with CRE-Luc reporter plasmid assessed as receptor transactivation incubated for 5.5 hrs by luciferase reporter gene assay. Type of data set: cell-based.

The target in data set [2] is T3, TGR5 (G-protein coupled bile acid receptor 1) (Homo sapiens, UniProt Q8TDU6).
T3 sequence (Q8TDU6 whole entry): T2 sequence (Q8TDU6 whole entry)
As to the kind of experiment: Agonist activity at human TGR5 expressed in HEK293 cells co-transfected with CRE-Luc reporter plasmid assessed as receptor transactivation incubated for 5.5 hrs by luciferase reporter gene assay relative to OCA. It is filed as cell-based. The conditions noted are these: read-out: Efficacy.

In data set [3] the target is T4, Bile acid receptor (Mus musculus) (UniProt Q60641).
T4 sequence (whole entry): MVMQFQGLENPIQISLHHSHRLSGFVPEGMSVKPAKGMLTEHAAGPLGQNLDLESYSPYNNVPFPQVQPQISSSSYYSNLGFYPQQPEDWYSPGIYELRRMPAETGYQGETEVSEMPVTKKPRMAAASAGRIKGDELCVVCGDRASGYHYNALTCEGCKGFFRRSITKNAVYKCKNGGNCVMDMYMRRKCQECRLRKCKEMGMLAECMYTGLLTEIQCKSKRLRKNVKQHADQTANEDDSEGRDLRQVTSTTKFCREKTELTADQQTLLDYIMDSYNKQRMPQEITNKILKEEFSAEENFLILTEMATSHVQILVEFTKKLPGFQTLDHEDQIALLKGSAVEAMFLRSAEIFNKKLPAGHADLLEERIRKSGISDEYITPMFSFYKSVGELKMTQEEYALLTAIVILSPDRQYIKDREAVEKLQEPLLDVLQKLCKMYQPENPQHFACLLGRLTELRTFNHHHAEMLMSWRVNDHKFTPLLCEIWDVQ
As to the kind of experiment: Agonist activity at FXR in C57BL/6J mouse hepatocytes assessed as upregulation of SHP mRNA expression incubated for 24 hrs by qRT-PCR analysis. It is filed as cell-based. The conditions noted are these: Hepatocyte, filed as agonist, dose 0.4-10 µM. The gist of the method: (§1)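 Hepatocytes isolated from overnight-fasted male C57BL/6J mice (8–12 weeks), allowed 4 h to adhere, then given vehicle (0.5% DMSO) or compound at 0.4, 2 and 10 μM for 24 h. TRIzol RNA extraction, then qRT-PCR with GAPDH normalization by ΔΔCt. Values are expressed as fold over vehicle (mean ± S.E.M, n = 3).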
(In qPCR the cycle at which signal appears reflects the starting amount.)

Data set [4] concerns the target T4, Bile acid receptor (Mus musculus). As to the kind of experiment: Agonist activity at FXR in C57BL/6J mouse hepatocytes assessed as fold upregulation of SHP mRNA expression at 10 uM incubated for 24 hrs by qRT-PCR analysis relative to control. It is filed as cell-based. To be noted: Hepatocyte. The procedure, abridged: as §1
Data set [5] shares this target. As to the kind of experiment: Agonist activity at FXR in C57BL/6J mouse hepatocytes assessed as upregulation of BSEP mRNA expression at 0.4 to 10 uM incubated for 24 hrs by qRT-PCR analysis. The conditions noted are these: Hepatocyte, filed as agonist, dose 0.4-10 µM. It is filed as cell-based. The gist of the method:
as §1

For data set [6] the target is unchanged. As to the kind of experiment: In vivo agonist activity at FXR in C57BL/6J mouse assessed as fold upregulation of SHP mRNA expression in liver at 10 mg/kg, po measured after 6 hrs by qRT-PCR analysis relative to control. Type of data set: functional, organism-based. The procedure, abridged: (§2)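 Male C57BL/6J mice (7–8 weeks) were fasted 3 h, then dosed orally once in 0.25% CMC-Na (wt/vol) vehicle. Sacrificed 6 h post-dose; liver snap-frozen at -80 °C. TRIzol RNA extraction and qRT-PCR with GAPDH normalization (ΔΔCt). Results are fold over vehicle group (mean ± S.E.M, n = 6).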

The target is the same in data set [7]. As to the kind of experiment: In vivo agonist activity at FXR in C57BL/6J mouse assessed as downregulation of CYP7A1 mRNA expression in liver at 10 mg/kg, po measured after 6 hrs by qRT-PCR analysis. It is filed as functional, organism-based. The procedure, abridged: as §2
For data set [8] the target is unchanged. As to the kind of experiment: In vivo agonist activity at FXR in C57BL/6J mouse assessed as downregulation of CYP8B1 mRNA expression in liver at 10 mg/kg, po measured after 6 hrs by qRT-PCR analysis. Type of data set: functional, organism-based. The procedure, abridged: as §2
Data set [9] has the same target. As to the kind of experiment: In vivo agonist activity at FXR in C57BL/6J mouse assessed as fold upregulation of SHP mRNA expression in ileum at 10 mg/kg, po measured after 6 hrs by qRT-PCR analysis relative to control. It is filed as functional, organism-based. The procedure, abridged:
(§3)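 Fasting of male C57BL/6J mice (7–8 weeks) for 3 h preceded a single oral dose in 0.25% CMC-Na (wt/vol). Ileum was collected 6 h after dosing and snap-frozen. RNA was extracted with TRIzol for qRT-PCR, normalized to GAPDH (ΔΔCt). Reported as fold of vehicle group (mean ± SEM, n = 6).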

Data set [10] shares this target. As to the kind of experiment: In vivo agonist activity at FXR in C57BL/6J mouse assessed as fold upregulation of FGF15 mRNA expression in ileum at 10 mg/kg, po measured after 6 hrs by qRT-PCR analysis relative to control. Type of data set: functional, organism-based. The gist of the method: as §3
Data set [11] in a line: Drug uptake in ICR mouse liver at 15 mg/kg, po measured after 1.5 hrs by LC-MS/MS analysis. Type of data set: ADME, organism-based. To be noted: read-out: Drug uptake. The gist of the method: (§4)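 Overnight-fasted male ICR mice (n = 3 per time point) received single oral 15 mg/kg and were refed 2 h later. Blood and liver were taken at 1.5, 4 and 8 h. Serum (10 µL) was precipitated with 100 µL methanol/acetonitrile (1:1). Liver was homogenized in ten times its weight of the same solvent. Supernatants were diluted 1:1 in ACN/H₂O and analyzed by LC-MS/MS. The ratio is liver conc (ng/g) over plasma conc (ng/mL).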

Data set [12] can be described thus: Drug uptake in ICR mouse liver at 15 mg/kg, po measured after 4 hrs by LC-MS/MS analysis. Type of data set: ADME, organism-based. To be noted: read-out: Drug uptake. The procedure, abridged:
as §4

The nature of data set [13]: Drug uptake in ICR mouse liver at 15 mg/kg, po measured after 8 hrs by LC-MS/MS analysis. It is filed as ADME, organism-based. To be noted: read-out: Drug uptake. The procedure, abridged: as §4
Data set [14] in a line: Plasma concentration in ICR mouse at 15 mg/kg, po measured after 1.5 hrs by LC-MS/MS analysis. Type of data set: ADME, organism-based. The procedure, abridged: as §4
Data set [15] is described as follows: Plasma concentration in ICR mouse at 15 mg/kg, po measured after 4 hrs by LC-MS/MS analysis. It is filed as ADME, organism-based. The procedure, abridged:
as §4

The nature of data set [16]: Plasma concentration in ICR mouse at 15 mg/kg, po measured after 8 hrs by LC-MS/MS analysis. Type of data set: ADME, organism-based. The gist of the method: as §4
The nature of data set [17]: Ratio of drug uptake in ICR mouse liver to plasma at 15 mg/kg, po measured after 1.5 hrs by LC-MS/MS analysis. Type of data set: ADME, organism-based. The procedure, abridged: as §4
Data set [18] in a line: Ratio of drug uptake in ICR mouse liver to plasma at 15 mg/kg, po measured after 4 hrs by LC-MS/MS analysis. It is filed as ADME, organism-based. The gist of the method: as §4
The nature of data set [19]: Ratio of drug uptake in ICR mouse liver to plasma at 15 mg/kg, po measured after 8 hrs by LC-MS/MS analysis. Type of data set: ADME, organism-based. The gist of the method:
as §4

Activity calls are given as the source filed them. The rule behind the calls is not given here. Some results are limits rather than exact numbers.

Consider `C/C(=N\OCc1cc(C(=O)O)ccc1C#N)c1ccc(OCc2c(-c3c(Cl)cccc3Cl)noc2C2CC2)cc1Cl`, for which the EC50 was 45.2 nM on Bile acid receptor and over 100000 nM in data set [1]. In [2], the Emax at 5.5 h came to 1.1%. For the same molecule, the Activity entry in [3] is “Dose-Dependent Effect”. Also, the fold change (FC) in data set [4] is over 40; in [6], 2; in data set [9], 20; in [10] it was 5. Moreover, the result in [5], in data set [7] and in data set [8] was Active. In addition, the figures for the concentration at 1.5 h in data set [11] and in data set [14] were 4530 ng/g and 124 ng/mL, respectively. Besides, the concentration at 4 h was determined as 2610 ng/g in data set [12] and 45.4 ng/mL in [15]. Further, the concentration at 8 h in [13] was 341 ng/g; in data set [16] it was 7.8 ng/mL. Moreover, in data set [17], the Kp at 1.5 h was determined as 37. Moreover, the Kp at 4 h in [18] was 57. In addition, in [19], the Kp at 8 h worked out at 43.
